From the EternaBench riboswitch data

Test system: MS2 coat protein
Assay: apparent Kd, MS2 coat protein; higher = weaker binding; RNA-MaP array; FMN 200 µM where present
Method in brief: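 Each design was made on Illumina sequencing-chip clusters by stalled E. coli RNA polymerase and titrated with SNAP-549-labelled MS2 coat protein from 0.7 or 1.5 nM, doubling to 3 µM, in the absence and then the presence of constant ligand. The buffer was 100 mM Tris-HCl pH 7.5, 80 mM KCl, 4 mM MgCl2, BSA, DTT, yeast tRNA and Tween-20. The apparent Kd is the median of filtered per-cluster fits of binding curves, with green signal normalised to red-channel RNA signal and control-cluster median Fmax.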

[1] = designed as: OFF switch for flavin mononucleotide, no ligand
[2] = ligand present: flavin mononucleotide, designed as: OFF switch for flavin mononucleotide
[3] = designed as: ON switch for flavin mononucleotide, no ligand
[4] = ligand present: flavin mononucleotide, designed as: ON switch for flavin mononucleotide

Sequence: CAGUACAGAGGAUAUACAUGAGGAUCACCCAUGUGUUUCAGCUAGGAGACUAGCGAGUGUAGAAGGCUGUACUG
- apparent Kd [1]: 37.4 nM
- apparent Kd [2]: 360 nM

Sequence: CAGUACUGAGGAUAUACAUGAGGAUCACCCAUGUAUCCUAGCUAGGAAACUAGCAAAUGUAGAAGGCAGUACUG
- apparent Kd [1]: 62.5 nM
- apparent Kd [2]: 458 nM

Sequence: CAGUACUGAGGAUAUACAUGAGGAUCACCCAUGUGCUCAAAGUAGGAUACUACUAUUAGUAGAAGGCAGUACUG
- apparent Kd [1]: 22.2 nM
- apparent Kd [2]: 214 nM

Sequence: CAGUACUGAGGAUAUACAUGAGGAUCACCCAUGUGUCCUGGCUAGGAUACUAGCAAAGGUAGAAGGCAGUACUG
- apparent Kd [1]: 16.6 nM
- apparent Kd [2]: 125 nM

Sequence: CAGUACUGAGGAUAUACAUGAGGAUCACCCAUGUGUUCCAGCUAGGAAACUAGCUAAAGUAGAAGGCAGUACUG
- apparent Kd [1]: 21.9 nM
- apparent Kd [2]: 424 nM

Sequence: CAGUGCUGUUGAGAGGAUAUGCGGCGACGGACAUGAGGAUCACCCAUGUUAGCGACAGCGUUGCGGCAGAAGGCUCUGCCCGCUA
- apparent Kd [3]: 52.3 nM
- apparent Kd [4]: 23.1 nM

Sequence: CAGUUUUGAGGAUAUCCAUCCUCCUACAUGAGGAUCACCCAUGUUUCCCUCUGGGUUUUCGGAGAAGGCAGUUAUC
- apparent Kd [1]: 341 nM
- apparent Kd [2]: 251 nM

Sequence: CAUAAGUCAGAGAAGGCGUACAUGCCCAGACUGUGACGGAUGACGACAUGAGGAUCACCCAUGUACGAGGAUAUCUGAGCAAUC
- apparent Kd [1]: 22.9 nM
- apparent Kd [2]: 168 nM

Sequence: CAUACACAUGAGGAUCACCCAUGUGAGGAUAUGCGUACGUUGUCCGUAGGCGACGUGCGCAGAAGGCGCGAGGU
- apparent Kd [1]: 37.7 nM
- apparent Kd [2]: 35.9 nM

Sequence: CAUGACGAAGGAUAUACAUGAGGAUCACCCAUGUGGUCAUGGAAUUACGUGUUCUCGCGUAGAAGGUUGUAGAG
- apparent Kd [1]: 11.3 nM
- apparent Kd [2]: 12.8 nM

Sequence: CAUGCGGGCGGGUUUUUGAUACAUGAGGAUCACCCAUGUCUUGAGGAUAUCUUUGCAACACGCCAAGAGAAGGCAAGGCGUUUC
- apparent Kd [1]: 33.6 nM
- apparent Kd [2]: 107 nM

Sequence: CAUGUCCUCGCAGGAUAUGCUGGACUUUGUCCAGCAGAAGGGUGAUAACAUGAGGAUCACCCAUGUGGACAUGAUAUAUUUAAU
- apparent Kd [3]: 28.1 nM
- apparent Kd [4]: 1720 nM

Sequence: CAUUAAUUCAUUAUAGUAAUUAUACAGGAUAUGUAACAUGAGGAUCACCCAUGUAUUCUUGGUUAACAGAAGGGUAUUACAAGU
- apparent Kd [1]: 16.5 nM
- apparent Kd [2]: 28.4 nM

Sequence: CAUUAAUUCAUUAUAGUUAUUAUACAGGAUAUGUUACAUGAGGAUCACCCAUGUUUUCAUGGUAAACAGAAGGGUAUAUCAAGU
- apparent Kd [1]: 124 nM
- apparent Kd [2]: 232 nM

Sequence: CAUUAUGUUGAGGAUAUGCGCCGGCUCGCUGGCACAGAAGGCGACACAUGAGGAUCACCCAUGUCAGUUCGCGA
- apparent Kd [1]: 12.2 nM
- apparent Kd [2]: 14.8 nM

Sequence: CAUUCCAGGUAGAAGGGAUUACUACAUGAGGAUCACCCAUGUCGAUUGGUCAGGAUAUGCCUGUCACGACGCGUGAUGCUAAAA
- apparent Kd [3]: 382 nM
- apparent Kd [4]: 187 nM

Sequence: CAUUGACGACAAUUACAUGAGGAUCACCCAUGUUUUGGGAUGCAGGAUAUGUGGUAUAUUAAUUAACAGAAGGGCAAUAAUUUU
- apparent Kd [3]: 34.7 nM

Sequence: CAUUUGUGAGGAUAUCAGGUGUGCUAGCGUACUGGUACAUCUGAGAAGGCACAUGAGGAUCACCCAUGUUUCUU
- apparent Kd [2]: 43.3 nM

Sequence: CCACCUCCUGAGGAUAUUGCAUCACCCGACUGAUAAGAAGGCAGAACAUGAGGAUCACCCAUGUGGGUACUCAC
- apparent Kd [1]: 84 nM
- apparent Kd [2]: 87.1 nM

Sequence: CCACGUCACAUCUACAUGAGGAUCACCCAUGUCAAAAGACAUGAGGAUAUGCUACCUAAUUGGUAGCAGAAGGCAUGGACGUGG
- apparent Kd [3]: 982 nM
- apparent Kd [4]: 64.4 nM

Sequence: CCACGUCACAUUUACAUGAGGAUCACCCAUGUCGAAAGACAUGAGGAUAUGCUACCUAAUUGGUAGCAGAAGGCAUGGACGUGG
- apparent Kd [3]: 203 nM
- apparent Kd [4]: 284 nM

Sequence: CCAGCGUAUGUGAGGAUAUGCUGGUCCUUGGAUCAGCAGAAGGCACAUGAGGAUCACCCAUGUGGAAACGUUGG
- apparent Kd [1]: 18.7 nM
- apparent Kd [2]: 63.5 nM

Sequence: CCAGCGUAUGUGAGGAUAUGCUGGUCCUUGGAUCAGCAGAAGGCACAUGAGGAUCACCCAUGUGGAGACGUUGG
- apparent Kd [1]: 21.8 nM
- apparent Kd [2]: 102 nM

Sequence: CCAGGCUGUGUGAGGAUAUGCUGGUCCUUGGAUCAGCAGAAGGCACAUGAGGAUCACCCAUGUGAAGAGCUUGG
- apparent Kd [1]: 16.4 nM
- apparent Kd [2]: 65 nM

Sequence: CCAUAAAAGAUCCAAAAUUACAACAUGAGGAUCACCCAUGUGCAGGAUAUCGUGAAAGUGAAGUACGAGAAGGGCAGACACUGC
- apparent Kd [1]: 145 nM
- apparent Kd [2]: 166 nM

Sequence: CCAUGGUGGGCAGGAUAUCGUCCAGCUUGCAGACGAGAAGGGCUUAAACAUGAGGAUCACCCAUGUGAAAAGCGGGUUGUCCAA
- apparent Kd [1]: 26.5 nM
- apparent Kd [2]: 131 nM

Sequence: CCCAAACUUGGGUUUGGUGGUUCAUAGGAUAUGCUUGUACAUGAGGAUCACCCAUGUACUAUUGUGCAGAAGGGUGCAUGGCAA
- apparent Kd [3]: 36.7 nM
- apparent Kd [4]: 26.5 nM

Sequence: CCCACGAAAGUCGAACGAUGAUGGAGAAGGACUAUAACAUGACAUGAGGAUCACCCAUGUGCCAAGUAGGAUAUCCAUCAUGGG
- apparent Kd [1]: 5.97 nM
- apparent Kd [2]: 5.34 nM

Sequence: CCCGCUGGAGGAUAUGCACUACGUGUGUUUUCUUUUGAGGCACAUGAGGAUCACCCAUGUAGAAGGCCACGCGG
- apparent Kd [1]: 97.6 nM
- apparent Kd [2]: 430 nM

Sequence: CCCUCACAUGAGGAUCACCCAUGUCAGGAUAUUCGGCGGUCAAUUGACCGCCUUAAAGGAAGAAGGGACGUAAA
- apparent Kd [1]: 12.7 nM
- apparent Kd [2]: 18.9 nM

Sequence: CCCUGUGGAGGAUAUUGCAAAGGUGACAUGAGGAUCACCCAUGUUGGACGUUAAGCACUGCAAGAAGGCCGGUUGA
- apparent Kd [1]: 50 nM
- apparent Kd [2]: 24.5 nM

Sequence: CCGAAUGUCACAGGAUAUGGUCCGGGCACGGGACCAGAAGGGUGAUCUCACAUGAGGAUCACCCAUGUGCAGGCGUUAGGCUGC
- apparent Kd [3]: 18.6 nM
- apparent Kd [4]: 86 nM

Sequence: CCGAAUGUCACAGGAUAUGGUCCGGGCUCGGGACCAGAAGGGUGAUCUCACAUGAGGAUCACCCAUGUGUAGGCGUUAGGCUAC
- apparent Kd [3]: 36.7 nM
- apparent Kd [4]: 249 nM

Sequence: CCGAGCUUGGCAGGAUAUAGACUCGAAGUUGAUCCCGCCGGUGGAGACAUGAGGAUCACCCAUGUCUAGAAGGGCCAGUCGAAA
- apparent Kd [1]: 11.7 nM
- apparent Kd [2]: 36 nM

Sequence: CCGAGGCGAGGAUAUACAUGAGGAUCACCCAUGUCUGACCGACGCGCGCCAGGCAUAUGUAGAAGGCGCCGGAA
- apparent Kd [1]: 31.5 nM
- apparent Kd [2]: 138 nM

Sequence: CCGAUGAGAGUCGGGCUACAUGAGGAUCACCCAUGUGCUUCACAGGAUAUGGUACGUAGUGAGUUCCAGAAGGGUGAUUAAUCU
- apparent Kd [3]: 316 nM
- apparent Kd [4]: 48.7 nM

Sequence: CCGAUGCUUAUAAAACAUGAGGAUCACCCAUGUGAGACACAUGAGGAUAUGCAGGUCAAAGACUUGCAGAAGGCAUAGCGUCGG
- apparent Kd [3]: 644 nM
- apparent Kd [4]: 61.8 nM

Sequence: CCGAUGUAAGGAUAUCGUGCAAGUUUCAAAAGAGGCUUGUGCGAGAAGGUACAUGAGGAUCACCCAUGUAGGUU
- apparent Kd [1]: 95.4 nM
- apparent Kd [2]: 345 nM

Sequence: CCGCAAAUGCAGGAUAUCGUAUCGGAUACGAUACGAGAAGGGCAAACAUGAGGAUCACCCAUGUGUCCUAGCGG
- apparent Kd [1]: 15 nM
- apparent Kd [2]: 26.6 nM

Sequence: CCGGAAACGGGUAGCCUGACAUGAGGAUCACCCAUGUAAUCCGAGGAUAUGGAUCCUAAUUGGAUCCAGAAGGUGGCAGGCUAC
- apparent Kd [3]: 463 nM
- apparent Kd [4]: 127 nM

Sequence: CCGGAAACGGGUAGCUCACAUGAGGAUCACCCAUGUAAAACACAGGAUAUGGAUCCUAAUUGGAUCCAGAAGGGUGUGAGCUAC
- apparent Kd [3]: 40.1 nM
- apparent Kd [4]: 23.6 nM

Sequence: CCGGAAACGGGUAGCUGUACAUGAGGAUCACCCAUGUGAUCAGAGGAUAUGGAUCCUAAUUGGAUCCAGAAGGCUGUCAGCUAC
- apparent Kd [3]: 119 nM
- apparent Kd [4]: 29.1 nM

Sequence: CCGGAAACGGGUAGCUGUACAUGAGGAUCACCCAUGUGAUCAUAGGAUAUGGAACCUAAUUGGUUCCAGAAGGAUGUCAGCUAC
- apparent Kd [3]: 237 nM
- apparent Kd [4]: 598 nM

Sequence: CCGGAAACGGGUAGCUGUACAUGAGGAUCACCCAUGUGAUCAUAGGAUAUGGAUCCUAAUUGGAUCCAGAAGGAUGUCAGCUAC
- apparent Kd [3]: 163 nM
- apparent Kd [4]: 580 nM

Sequence: CCGGAAACGGGUAGCUGUACAUGAGGAUCACCCAUGUGAUCAUAGGAUAUGGAUGGUAAUUCCAUCCAGAAGGAUGUCAGCUAC
- apparent Kd [3]: 216 nM
- apparent Kd [4]: 715 nM

Sequence: CCGGAAAUAGAGGAUAUAGGACUGGAUACAGUCCUAGAAGGCUAUACAUGAGGAUCACCCAUGUGUCCUACCGG
- apparent Kd [1]: 15.7 nM
- apparent Kd [2]: 44 nM

Sequence: CCGGAAAUGUAGGAUAUAGGAGUCGAUAGACACCUAGAAGGGCAUACAUGAGGAUCACCCAUGUGUCCUACCGG
- apparent Kd [1]: 13.7 nM
- apparent Kd [2]: 15.8 nM

Sequence: CCGUAAGAGCGGACAUGAGGAUCACCCAUGUAAGAGUCAUCCAGAAGGUCAGCGCUAAAUGGAAUGAAGGAUAUGGAGUGGGUC
- apparent Kd [3]: 668 nM
- apparent Kd [4]: 357 nM

Sequence: CCGUCCCGGCUGCAGCUCGGUAACAUGAGGAUCACCCAUGUCAAGGAUAUAACCAUACUCGAUCGUUAGAAGGUGACAGGGUCC
- apparent Kd [1]: 175 nM
- apparent Kd [2]: 107 nM

Sequence: CCGUGGCAAGGAUAUACAUAGGAGAGGAAGGCAAGAGGAGGACAUGAGGAUCACCCAUGUAGAAGGUGCAGAUC
- apparent Kd [1]: 73.8 nM
- apparent Kd [2]: 67.8 nM

Sequence: CCUAAAAGGAAGGAUAUGCUAGACGAAAGUCUAGCAGAAGGUCCUACAUGAGGAUCACCCAUGUGUCCUAUAGG
- apparent Kd [1]: 48.5 nM
- apparent Kd [2]: 59.4 nM

Sequence: CCUAGUUGGUAAGGAUAUCCUACACUGUUCUGACCCGUGCGAGCUACAUGAGGAUCACCCAUGUGGGAGAAGGUGCGUCAACGC
- apparent Kd [1]: 18.2 nM
- apparent Kd [2]: 17.9 nM

Sequence: CCUAUGUGAGGAUAUGUCUGGUCUUCUUUUGUUUUUUACAGACAGAAGGCACAUGAGGAUCACCCAUGUCAGAC
- apparent Kd [1]: 16.8 nM
- apparent Kd [2]: 24.4 nM

Sequence: CCUCACAGAGGAUAUACGUCCACUGAACCCAUGAGGUUGCCACAUGAGGAUCACCCAUGUAGAAGGCUGUGCUG
- apparent Kd [1]: 20.1 nM
- apparent Kd [2]: 42.9 nM

Sequence: CCUCCACAUGAGGAUCACCCAUGUCAGGAUAUCGCGCGCGCGUUUUCGGUCUUUCGCGCGAGAAGGGACGACUG
- apparent Kd [1]: 34.4 nM
- apparent Kd [2]: 54.5 nM

Sequence: CCUCCCUGAGGAUAUCCACCCUCAUACAUGAGGAUCACCCAUGUUCAACCCUGGGUUCCCGGAGAAGGCAGAUUUC
- apparent Kd [1]: 115 nM
- apparent Kd [2]: 134 nM
